In the library only some 8.7% were active in any assay of this set; here they are far more common.
PostGolgi yeast = phenotypic screen on post-Golgi transport, primary screen | post-Golgi transport phenotypic cell assay | inhibition, % at 10 µM | hit rate 0.9% among 98,000 | AID 739, 2007;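 note: yeast cells grown in 1536-well plates; yeast grown about 18 h at 30C before absorbance read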
Cav3 T inh = Cav3.2 calcium influx blockers – cell-based, Fluo-4 calcium fluorescence, FDSS, MLSMR library, primary screen; B-score at 10 µM; Cav3.2-expressing cells; stronger effect = lower value; hit rate 4% among 100,000; Voltage-dependent T-type calcium channel subunit alpha-1H (Homo sapiens), O95180; AID 449739, 2010;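 active = single-dose well whose peak fluorescence ratio is a statistical outlier from its plate by either plate-standardised score or position-corrected B-score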
Target sequence (O95180 whole entry, looked up): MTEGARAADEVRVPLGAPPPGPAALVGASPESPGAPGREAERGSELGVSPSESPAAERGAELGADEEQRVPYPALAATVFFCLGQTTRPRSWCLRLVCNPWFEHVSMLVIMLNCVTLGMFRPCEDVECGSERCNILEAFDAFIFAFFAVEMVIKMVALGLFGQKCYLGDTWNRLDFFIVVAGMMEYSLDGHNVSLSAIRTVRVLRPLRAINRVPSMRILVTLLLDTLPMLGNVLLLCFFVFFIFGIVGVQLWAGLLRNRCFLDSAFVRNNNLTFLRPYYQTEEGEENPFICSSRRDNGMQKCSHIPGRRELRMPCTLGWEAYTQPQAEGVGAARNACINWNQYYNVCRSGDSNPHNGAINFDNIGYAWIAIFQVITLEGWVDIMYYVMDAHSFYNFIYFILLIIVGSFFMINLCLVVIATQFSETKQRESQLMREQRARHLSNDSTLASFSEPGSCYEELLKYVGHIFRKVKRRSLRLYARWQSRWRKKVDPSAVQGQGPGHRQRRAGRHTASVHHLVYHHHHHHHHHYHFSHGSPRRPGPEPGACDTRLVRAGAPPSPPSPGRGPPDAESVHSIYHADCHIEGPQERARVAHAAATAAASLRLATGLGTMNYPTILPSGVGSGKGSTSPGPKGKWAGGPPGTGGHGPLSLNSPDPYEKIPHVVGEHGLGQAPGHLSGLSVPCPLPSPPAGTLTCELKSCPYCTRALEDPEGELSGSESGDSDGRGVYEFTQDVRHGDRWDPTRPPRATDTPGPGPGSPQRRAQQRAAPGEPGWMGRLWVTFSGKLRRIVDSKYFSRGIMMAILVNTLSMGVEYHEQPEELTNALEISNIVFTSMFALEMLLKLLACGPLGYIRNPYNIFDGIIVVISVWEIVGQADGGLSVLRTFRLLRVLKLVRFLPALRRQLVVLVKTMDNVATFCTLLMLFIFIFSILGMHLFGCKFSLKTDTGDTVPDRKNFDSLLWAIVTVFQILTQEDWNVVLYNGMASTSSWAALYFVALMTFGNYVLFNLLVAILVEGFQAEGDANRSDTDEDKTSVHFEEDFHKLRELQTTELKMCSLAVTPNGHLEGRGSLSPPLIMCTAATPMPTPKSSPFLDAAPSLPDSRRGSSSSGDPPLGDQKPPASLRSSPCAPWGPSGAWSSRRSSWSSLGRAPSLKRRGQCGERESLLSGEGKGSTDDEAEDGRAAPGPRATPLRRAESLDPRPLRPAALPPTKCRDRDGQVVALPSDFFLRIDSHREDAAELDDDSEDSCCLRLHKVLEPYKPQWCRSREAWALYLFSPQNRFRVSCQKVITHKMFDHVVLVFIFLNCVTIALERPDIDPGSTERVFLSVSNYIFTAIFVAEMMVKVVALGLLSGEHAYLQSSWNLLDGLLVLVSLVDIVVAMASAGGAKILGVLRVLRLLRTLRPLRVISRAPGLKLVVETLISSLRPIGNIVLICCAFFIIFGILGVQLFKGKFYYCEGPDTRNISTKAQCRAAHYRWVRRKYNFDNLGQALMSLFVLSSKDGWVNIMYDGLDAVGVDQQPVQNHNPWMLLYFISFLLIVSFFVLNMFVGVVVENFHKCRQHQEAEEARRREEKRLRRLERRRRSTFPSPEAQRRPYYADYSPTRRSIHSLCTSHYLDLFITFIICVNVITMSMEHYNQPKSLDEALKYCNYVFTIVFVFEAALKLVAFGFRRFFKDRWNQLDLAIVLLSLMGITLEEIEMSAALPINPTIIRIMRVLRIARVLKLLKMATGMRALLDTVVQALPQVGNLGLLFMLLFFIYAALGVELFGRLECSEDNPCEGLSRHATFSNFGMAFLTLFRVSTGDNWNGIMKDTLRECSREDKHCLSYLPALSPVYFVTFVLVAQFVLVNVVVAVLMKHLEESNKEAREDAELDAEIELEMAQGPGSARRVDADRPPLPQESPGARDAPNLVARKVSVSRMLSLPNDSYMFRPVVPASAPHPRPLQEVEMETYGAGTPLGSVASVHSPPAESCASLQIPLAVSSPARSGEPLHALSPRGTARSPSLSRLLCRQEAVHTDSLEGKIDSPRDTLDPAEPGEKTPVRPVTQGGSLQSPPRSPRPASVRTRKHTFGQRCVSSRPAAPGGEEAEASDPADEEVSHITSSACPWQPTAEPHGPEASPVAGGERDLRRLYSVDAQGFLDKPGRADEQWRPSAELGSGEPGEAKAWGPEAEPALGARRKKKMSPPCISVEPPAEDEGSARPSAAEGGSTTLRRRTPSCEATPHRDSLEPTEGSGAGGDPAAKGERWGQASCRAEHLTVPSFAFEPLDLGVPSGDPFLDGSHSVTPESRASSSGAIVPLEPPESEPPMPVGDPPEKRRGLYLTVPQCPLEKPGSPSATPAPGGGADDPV
Ecoli WT expand = growth inhibitors of wild-type E. coli, primary screen, strain BW25113, expanded library, OD600. growth inhibition, % at 100 µM. OD600 absorbance. hit rate 0.15% among 98,000;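 active = growth inhibition above about 50% at one test dose, limit read from the data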;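 note: growth measured after 20 h incubation at 37 °C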
Ecoli tolC = growth inhibitors of E. coli tolC mutant, primary screen, strain BW25113 ΔtolC::kan, 384-well | growth inhibition, % at 10 µM (by protocol) | OD615 | AID 573, 2007 | hit rate 2.2% among 65,000;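 active = growth inhibition at or above a cutoff equal to the mean over every tested compound plus 3 SD, cut at about 60% in these data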;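 note: growth measured after 20 h incubation at 37 °C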
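Material: E. coli BW25113 ΔtolC::kan, tolC deletion mutant strain. Measure: percent growth inhibition. Schedule: 37 °C, 20 h exposure. Doses: single-point testing at 10 µM. Signal: A615 absorbance measurement. Buffer or medium: kanamycin-containing LB broth (50 µg/mL).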
Pyk2 oligo antag = antagonists of Pyk2 self-association, primary screen, Q293 cells, FERM NanoBiT luminescence, HTS; hit rate 0.83% among 99,000; stronger effect = lower value; z-score (the deposit names both 25 µM and 10 µM);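 active = Z-score of -3 or lower, scaled per plate to the spread of control and sample wells; inactive = z-score above -3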;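 note: negative z-score means lost luminescence so less FERM oligomerization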
PostGolgi ctrl = growth inhibition of yeast control strain, primary screen, counter-screen for post-Golgi transport modulator project; inhibition, % at 10 µM; efflux-deficient yeast background strain, growth absorbance A615, 16 h; hit rate 5% among 98,000; AID 738, 2007
Numbers without * were called inactive; x = no result shown. Cut-off read from the data, not from the text of the source, unless noted: active = inhibition above about 30%; inactive = the rest.

SMILES | PostGolgi yeast | Cav3 T inh | Ecoli WT expand | Ecoli tolC | Pyk2 oligo antag | PostGolgi ctrl
CC(C)N(CCc1ccncc1)C(=O)Nc1ccc(Cl)c(Cl)c1 | 91.1* | 0.26 | 8.0 | 34.6 | x | 90.3*
O=C(CSc1nnc(C23CC4CC(CC(C4)C2)C3)o1)Nc1ccc(N2CCOCC2)c(Cl)c1 | 2.0 | 0.993 | -1.0 | -5.8 | -3.26* | 4.4
CCOc1ccc(C(=O)/C=C/c2cn(CN3CCN(C)CC3)c3ccccc23)cc1 | -1.8 | -0.608 | 0.0 | x | -2.71 | 32.5*
Cc1ccc(S(=O)(=O)N2CCN(c3ccc(C(F)(F)F)cc3[N+](=O)[O-])CC2)cc1 | x | x | x | x | -1.92 | x
O=C(Nc1ccccc1)c1ccc(Cn2cc(C(F)(F)F)ccc2=O)cc1 | 3.6 | -0.0878 | 3.0 | x | -0.91 | 10.4
Cc1cc(NC(=O)CSc2ccc3c(c2)OCCO3)no1 | 4.5 | -0.0756 | 5.0 | 2.3 | 0.84 | 13.8
Cc1cc(C)cc(-n2c(C)cc(/C=N/NC(=O)c3cccc([N+](=O)[O-])c3C)c2C)c1 | 2.7 | -2.51 | -11.0 | x | -0.8 | 14.7
Cc1occc1-c1nnc(SCC(=O)Nc2ccc(F)cc2)n1Cc1ccccc1 | -13.7 | -6.2* | -2.0 | 0.4 | -0.84 | 6.4
COC(=O)Cc1cc(=O)[nH]c(/N=C(/NC(=O)c2ccccc2)Nc2ccccc2C)n1 | x | x | x | 15.8 | x | x
COc1ccc(S(=O)(=O)Nc2ccccc2)cc1OC | -2.9 | 1.1 | 0.0 | x | -0.08 | 12.7
Cc1cccc(NC(=O)c2cc3n(n2)C(C(F)(F)F)CC(c2ccc4c(c2)OCO4)N3)c1 (stereo not drawn) | 8.7 | -7.29* | -13.0 | 68.4* | -0.05 | 57.8*
Brc1ccc2[nH]c3c(N4CCc5ccccc5C4)ncnc3c2c1 | 42.0* | 0.592 | -19.0 | x | x | 75.9*
COC(C[C@H]1O[C@H]1C(=O)COCc1ccccc1)OC | x | 0.253 | x | x | x | x
CCOC(=O)c1ccc(NC(=O)CCc2nc(-c3ccccc3Cl)no2)cc1 | -2.9 | -3.78* | 5.0 | 98.7* | -0.64 | 17.3
CCOC(=O)N1CCC(Nc2nc3ccccc3nc2NS(=O)(=O)c2ccc(Cl)cc2)CC1 | 2.9 | -3.02 | 0.0 | 79.9* | -1.87 | 11.7
CCCCCCCCS(=O)c1sc2nc3c(cc2c1N)CCCC3 (stereo not drawn) | x | -4.8* | x | x | 1.43 | x
O=C(c1ccc(F)cc1)C1CCN(CCn2c(=S)[nH]c3ccccc3c2=O)CC1 | x | -4.82* | x | x | x | x
Cc1c(C(=O)NN2CCCCC2)nn(-c2ccc(Cl)cc2Cl)c1-c1ccc(I)cc1 | x | -4.91* | x | x | x | x
COC(=O)NCCOC(=O)N(O)c1ccc(Br)cc1 | -4.3 | 0.00827 | 8.0 | 0.0 | 0.36 | 11.9
CCN1CCN(S(=O)(=O)c2cc(OCC(=O)NC3CCCCC3)c(C)cc2Cl)CC1 | 5.5 | 1.33 | 0.0 | 9.6 | 1.38 | 3.4
O=C(CCCCCCN1C(=O)c2ccccc2C1=O)N1CCC(c2ccccc2)C1 (stereo not drawn) | x | -4.32* | x | x | -0.32 | x
Cc1ccc(/C(CSc2nccn2-c2ncc(C(F)(F)F)cc2Cl)=N\O)cc1 | -7.3 | -6.19* | 2.0 | x | -0.5 | 24.0
CCCCOC(=O)c1c(C)oc2ccc(NS(=O)(=O)c3ccc4c5c(cccc35)C(=O)N4)cc12 | -1.5 | -5.76* | -6.0 | x | -2.15 | 15.7
Cc1ccc(NC(=O)Cn2c(=O)oc3cc(S(=O)(=O)N4CCC(C)CC4)ccc32)cc1C | -2.4 | -5.87* | -4.0 | x | x | -4.3
CCn1c(Cc2cccs2)nnc1SCC(=O)Nc1ccc(OC)c(OC)c1 | -6.1 | 0.269 | 1.0 | -2.5 | 0.59 | 6.5
SMILES | PostGolgi yeast | Cav3 T inh | Ecoli WT expand | Ecoli tolC | Pyk2 oligo antag | PostGolgi ctrl
CCn1c(Cc2ccccc2)nnc1SCC(=O)Nc1nnc(-c2ccccc2)s1 | 4.7 | 0.361 | -17.0 | -13.2 | -1.65 | 7.8
Cn1c(SCc2c(Cl)cccc2Cl)nnc1-c1cccs1 | -0.6 | 0.0141 | 1.0 | 7.3 | -1.39 | 6.7
COc1ccc(/C=N/Nc2nnc(-c3ncc[nH]3)c3ccccc23)cc1 | -2.5 | 0.0725 | -6.0 | x | -0.32 | 8.1
CCOC(=O)N1CCN(C(=O)Nc2ccc(Cl)cc2)CC1 | -4.5 | 0.486 | -1.0 | -7.6 | 0.5 | 35.7*
CCCCCC(=O)Nc1ccccc1N1CCN(c2ccccc2)CC1 | 16.8 | -2.9 | -3.0 | 68.0* | -2.17 | -4.5
COc1cccc2sc(N(CCCN(C)C)C(=O)c3sc4ccccc4c3Cl)nc12 | x | x | x | x | -0.49 | x
C=CCn1c(CCC(=O)O)ccc1-c1ccccc1 | 5.3 | -0.956 | 4.0 | 18.4 | 0.6 | 1.7
O=C(Oc1ccc2cc(Br)ccc2c1)c1cccnc1 | -6.4 | 0.452 | -9.0 | x | 1.59 | -1.9
CCOC(=O)c1cc(C)n(CCc2ccccc2)c1C | -3.3 | -3.76* | 6.0 | 29.4 | 0.13 | 14.5
Cc1[nH]n(CCC#N)c(=O)c1CC(=O)N1CCN(c2ccccc2)CC1 | -1.8 | -0.609 | 2.0 | -14.0 | -1.03 | -10.5
COc1ccc(NC(=O)C2CSC3c4ccccc4C(=O)N23)cc1 (stereo not drawn) | 11.5 | 0.154 | 4.0 | -3.8 | 0.4 | -1.4
CCOC(=O)CSC1=NC(=O)CS1 | 1.9 | 0.3 | -4.0 | -1.3 | -0.1 | -1.9
COc1ccc(C)cc1NC(=O)CN1CCN(c2ccccc2F)CC1 | -0.3 | x | -5.0 | 26.6 | -0.34 | 37.9*
O=C(CSc1nnnn1-c1cccc2ccccc12)Nc1ccc(N2CCOCC2)c(Cl)c1 | 5.5 | -2.02 | -9.0 | x | -3.31* | 5.6
O=C(NC(=O)c1cccc(OC(F)(F)C(F)F)c1)OC1CCS(=O)(=O)C1 (stereo not drawn) | 2.4 | 0.498 | 6.0 | -14.7 | 0.59 | 0.3
CCOc1ccccc1NC(=O)CSc1nnc(-c2ccco2)n1Cc1ccco1 | 19.3 | -0.606 | -2.0 | 18.0 | -1.44 | 8.0
C=CCNC(=O)c1onc(CSc2ccc(C(C)C)cc2)c1C(=O)O | -3.8 | -0.854 | -13.0 | x | x | 33.1*
O=C(c1n[nH]c2ccccc12)N1CCN(S(=O)(=O)c2ccc3ccccc3c2)CC1 | 14.1 | -0.537 | -1.0 | 34.1 | -2.41 | 55.8*
COc1ccccc1NC(=O)COc1cc(C)nc(C(C)C)n1 | 9.8 | 1.89 | -11.0 | x | 0.67 | 37.5*
O=C(NCCc1ccc(Cl)cc1)C1CCN(C(=O)c2sccc2-n2cccc2)CC1 | 2.5 | -3.32 | -12.0 | 15.0 | 0.48 | 3.6
CCc1cccc(C)c1NC(=S)NCCc1c(C)[nH]c2ccc(C)cc12 | x | -3.36* | x | x | x | x
CCOC(=O)C1=C(c2ccccc2)NC(=O)NC1c1ccc(OCC#N)c(OC)c1 (stereo not drawn) | -9.3 | -0.0726 | 2.0 | 0.7 | -0.86 | -1.1
OC1(c2cn(Cc3ccccc3)nn2)CCCCC1 | -0.2 | 0.069 | 5.0 | -6.8 | 1.67 | 38.2*
Cc1ccc2c(CC(=O)N3CCN(S(=O)(=O)c4cccs4)CC3)coc2c1 | -5.9 | 0.074 | -13.0 | x | 0.22 | 13.0
COc1ccc(N2CCN(c3oc(COc4ccccc4)nc3C#N)CC2)cc1 | -6.0 | -3.3 | -10.0 | 23.2 | 0.1 | 20.5
Oc1ccccc1NCC(O)Cn1ccc2ccccc21 (stereo not drawn) | 15.5 | -1.81 | 7.0 | 55.4 | 1.01 | 36.9*

Screening results as filed in PubChem.
